In brackets after ≈: the same amount, converted by molar mass. Activity calls are given as the source filed them. No cut-off for these calls is given here.
How the values were obtained:
Bacillus subtilis = assay: Antibacterial activity against Bacillus subtilis ATCC 6633; format: functional
In short: (§1)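 Strains grown in modified Gause's nutrient medium N 2, inoculum 10⁶ cells/ml. Test compound dissolved in 50% aqueous methanol, added at ten volume percent of the medium. Growth controls: medium without additions, medium with solvent mixture, and clinical antibiotics (amikacin, ciprofloxacin, isoniazid, rifampicin, oxacillin, vancomycin).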

[1] = test system: Mycolicibacterium smegmatis; assay: Antibacterial activity against Mycobacterium smegmatis mc2155; format: functional
In short: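 Strains were grown in modified Gause's nutrient medium N 2 at 10⁶ cells/ml. The compound was dissolved in 50% aqueous methanol and added at 10 volume percent of the medium. Controls were untreated cultures, medium with the solvent mixture, and clinical antibiotics.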

[2] = test system: Mycolicibacterium smegmatis; assay: Antibacterial activity against Mycobacterium smegmatis VKPM Ac-1339; format: functional; in short: as §1
Staphylococcus aureus [3] = assay: Antibacterial activity against Staphylococcus aureus FDA 209 P; format: functional; in short: as §1
Staphylococcus aureus [4] = assay: Antibacterial activity against Staphylococcus aureus INA 00761; format: functional; in short: as §1
Micrococcus luteus = assay: Antibacterial activity against Micrococcus luteus NCTC 8340; format: functional; in short: as §1
[5] = test system: Leuconostoc mesenteroides; assay: Antibacterial activity against Leuconostoc mesenteroides VKPM B-4177; format: functional; in short: as §1
[6] = Cytotoxicity against human A549 cells by MTT assay; format: cell-based
In short: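 Adherent A549 cells passaged in DMEM with 10% fetal calf serum and 2 mM glutamine, at 37 °C, 5% CO2, 90% humidity. MTT test. CC50 is the concentration that inhibits culture growth by 50%.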

Aspergillus versicolor [7] = assay: Antifungal activity against Aspergillus versicolor SRX7729174 STG-25G assessed as reduction in fungal growth at 0.1 to 3.5 mM measured for 24 days by drop dilution assay relative to control; format: functional; conditions: dose 0.1-3.5 mM, time 24.0 day
In short: (§2)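 Drop-dilution method. Suspension plated on CDA with or without compound (screening range 0.1–3.5 mM); 5-fluorocytosine positive control. Incubated at 26 °C. Inhibition % = (Dc−Dt)/Dc × 100 from colony diameters; triplicate, repeated at least twice.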

Aspergillus creber = assay: Antifungal activity against Aspergillus-creber SRX7729180 STG-57 assessed as reduction in fungal growth at 0.1 to 3.5 mM measured for 24 days by drop dilution assay relative to control; format: functional; conditions: dose 0.1-3.5 mM, time 24.0 day; in short: as §2
Aspergillus versicolor [8] = assay: Antifungal activity against Aspergillus versicolor SRX7729182 STG-25G assessed as reduction in fungal growth at 0.1 to 3.5 mM measured for 24 days by drop dilution assay relative to control; format: functional; conditions: dose 0.1-3.5 mM, time 24.0 day; in short: as §2
Aspergillus = assay: Antifungal activity against Aspergillus SRX7729186 STG-93W assessed as reduction in fungal growth at 0.1 to 3.5 mM measured for 24 days by drop dilution assay relative to control; format: functional; conditions: dose 0.1-3.5 mM, time 24.0 day; in short: as §2
Aspergillus amoenus = assay: Antifungal activity against Aspergillus-amoenus SRX7729194 STG-106 assessed as reduction in fungal growth at 0.1 to 3.5 mM measured for 24 days by drop dilution assay relative to control; format: functional; conditions: dose 0.1-3.5 mM, time 24.0 day; in short: as §2
[9] = test system: Cladosporium halotolerans; assay: Antifungal activity against Cladosporium-halotolerans SRX7729178 STG-52B assessed as reduction in fungal growth at 0.1 to 3.5 mM measured for 24 days by drop dilution assay relative to control; format: functional; conditions: dose 0.1-3.5 mM, time 24.0 day; in short: as §2
[10] = test system: Cladosporium parahalotolerans; assay: Antifungal activity against Cladosporium-parahalotolerans SRX7729188 STG-93B assessed as reduction in fungal growth at 0.1 to 3.5 mM measured for 24 days by drop dilution assay relative to control; format: functional; conditions: dose 0.1-3.5 mM, time 24.0 day; in short: as §2
Alternaria chartarum = assay: Antifungal activity against Ulocladium chartarum SRX7729176 STG-36 assessed as reduction in fungal growth at 0.1 to 3.5 mM measured for 24 days by drop dilution assay relative to control; format: functional; conditions: dose 0.1-3.5 mM, time 24.0 day; in short: as §2
[11] = test system: Simplicillium lamellicola; assay: Antifungal activity against Simplicilium-lamellicola SRX772919 STG-96 assessed as reduction in fungal growth at 0.1 to 3.5 mM measured for 24 days by drop dilution assay relative to control; format: functional; conditions: dose 0.1-3.5 mM, time 24.0 day; in short: as §2
Microascus paisii = assay: Antifungal activity against Microascus-paisii SRX7729192 STG-103 assessed as reduction in fungal growth at 0.1 to 3.5 mM measured for 24 days by drop dilution assay relative to control; format: functional; conditions: dose 0.1-3.5 mM, time 24.0 day; in short: as §2
[12] = Metabolic stability in human serum assessed as half life at 100 mM measured for 24 hrs by HPLC/TLC analysis; format: ADME, cell-free
[13] = Chemical stability of compound in pH 2.2 at 5 mg measured after 7 days by TLC analysis; format: physicochemical; conditions: pH 2.2, 168 h, time 7 day
In short: (§3)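 Compound incubated at 37 °C in 0.2 M glycine/HCl (pH 2.2), 0.1 M potassium phosphate (pH 7.5) or 0.2 M glycine/NaOH (pH 9.0). Followed for 24 h and up to over a week.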

[14] = Chemical stability of compound in pH 7.5 at 5 mg measured after 7 days by TLC analysis; format: physicochemical; conditions: pH 7.5, 168 h, time 7 day; in short: as §3
[15] = Chemical stability of compound in pH 9 at 5 mg measured after 24 hrs by TLC analysis; format: physicochemical; conditions: pH 9, 24 h; in short: as §3
[16] = Aqueous solubility of compound; format: physicochemical; conditions: buffer

Structure (SMILES)	MIC (Bacillus subtilis) [µM]	MIC [1] [µM]	MIC [2] [µM]	MIC (Staphylococcus aureus [3]) [µM]	MIC (Staphylococcus aureus [4]) [µM]	MIC (Micrococcus luteus) [µM]	MIC [5] [µM]	CC50 [6] [µM]	other results
NCC[C@H](O)C(=O)N[C@@H]1C[C@H](N)[C@@H](O[C@H]2O[C@H](CN)[C@@H](O)[C@H](O)[C@H]2O)[C@H](O)[C@H]1O[C@H]1O[C@H](CO)[C@@H](O)[C@H](N)[C@H]1O [AMIKACIN]	7 (≈ 4.1 µg/mL)	50 (≈ 29.3 µg/mL)	29 (≈ 17 µg/mL)	3.4 (≈ 1.99 µg/mL)	5 (≈ 2.93 µg/mL)	1 (≈ 0.586 µg/mL)	–	–	–
CCCCCCCCNc1ccn([C@H]2C[C@H](O)[C@@H](CO)O2)c(=O)n1	> 200	> 200	> 200	> 200	> 200	> 200	> 200	90	–
O=c1nc(NCCCCc2ccccc2)ccn1[C@H]1C[C@H](O)[C@@H](CO)O1	> 200	> 200	> 200	> 200	> 200	> 200	> 200	90	–
CCCCCCCCCCCCNc1ccn([C@H]2C[C@H](O)[C@@H](CO)O2)c(=O)n1	70 (≈ 27.7 µg/mL)	70 (≈ 27.7 µg/mL)	70 (≈ 27.7 µg/mL)	70 (≈ 27.7 µg/mL)	70 (≈ 27.7 µg/mL)	70 (≈ 27.7 µg/mL)	70 (≈ 27.7 µg/mL)	100	–
CN[C@H](CC(C)C)C(=O)N[C@H]1C(=O)N[C@@H](CC(N)=O)C(=O)N[C@H]2C(=O)N[C@H]3C(=O)N[C@H](C(=O)N[C@H](C(=O)O)c4cc(O)cc(O)c4-c4cc3ccc4O)[C@H](O)c3ccc(c(Cl)c3)Oc3cc2cc(c3O[C@@H]2O[C@H](CO)[C@@H](O)[C@H](O)[C@H]2O[C@H]2C[C@](C)(N)[C@H](O)[C@H](C)O2)Oc2ccc(cc2Cl)[C@H]1O [VANCOMYCIN]	–	–	–	–	–	–	> 275	–	–
CCCCCCNc1nc(=O)n([C@H]2C[C@H](O)[C@@H](CO)O2)cc1C	> 200	> 200	> 200	> 200	> 200	> 200	> 200	90	–
CCCCCCCCNc1ccn([C@@H]2O[C@H](CO)[C@@H](O)[C@H]2O)c(=O)n1	> 200	> 200	> 200	> 200	> 200	> 200	> 200	90	–
Nc1nc(=O)[nH]cc1F	–	–	–	–	–	–	–	–	inhibition (Aspergillus versicolor [7]): Active; inhibition (Aspergillus creber): Active; inhibition (Aspergillus versicolor [8]): Active; inhibition (Aspergillus): Active; inhibition (Aspergillus amoenus): Active; inhibition [9]: Active; inhibition [10]: Active; inhibition (Alternaria chartarum): Active; inhibition [11]: Active; inhibition (Microascus paisii): Active
O=C(O)c1cn(C2CC2)c2cc(N3CCNCC3)c(F)cc2c1=O [CIPROFLOXACIN]	–	15 (≈ 4.97 µg/mL)	12 (≈ 3.98 µg/mL)	3 (≈ 0.994 µg/mL)	12 (≈ 3.98 µg/mL)	–	–	–	–
COCCOCCOCCNc1nc(=O)n([C@H]2C[C@H](O)[C@@H](CO)O2)cc1C	> 200	> 200	> 200	> 200	> 200	> 200	> 200	90	–
Cc1onc(-c2ccccc2)c1C(=O)N[C@@H]1C(=O)N2[C@@H]1SC(C)(C)[C@@H]2C(=O)O [OXACILLIN]	–	–	–	2.5 (≈ 1 µg/mL)	80 (≈ 32.1 µg/mL)	–	–	–	–
Cc1cn([C@H]2C[C@H](O)[C@@H](CO)O2)c(=O)nc1NCCc1ccccc1	> 200	> 200	> 200	> 200	> 200	> 200	> 200	90	–
CCCCCCCCCCCCCCNc1ccn([C@H]2C[C@H](O)[C@@H](CO)O2)c(=O)n1	> 200	> 200	> 200	> 200	> 200	> 200	> 200	90	–
CCCCCCCCCCNc1ccn([C@@H]2O[C@H](CO)[C@@H](O)[C@H]2O)c(=O)n1	> 200	> 200	> 200	> 200	> 200	> 200	> 200	90	–
CCCCCCCCCCNc1ccn([C@H]2C[C@H](O)[C@@H](CO)O2)c(=O)n1	140 (≈ 51.4 µg/mL)	140 (≈ 51.4 µg/mL)	140 (≈ 51.4 µg/mL)	> 140	> 140	140 (≈ 51.4 µg/mL)	140 (≈ 51.4 µg/mL)	200	–
CCCCCCCCCCCCNc1nc(=O)n([C@H]2C[C@H](OC(=O)OCCOCCOCCO)[C@@H](CO)O2)cc1C	68 (≈ 39.8 µg/mL)	68 (≈ 39.8 µg/mL)	68 (≈ 39.8 µg/mL)	50 (≈ 29.3 µg/mL)	50 (≈ 29.3 µg/mL)	50 (≈ 29.3 µg/mL)	68 (≈ 39.8 µg/mL)	90	half-life [12]: ≥ 24 h; Stabilty [13]: Stable; Stabilty [14]: Stable; Stabilty [15]: Stable; solubility [16]: Soluble
CO[C@H]1/C=C/O[C@@]2(C)Oc3c(C)c(O)c4c(O)c(c(/C=N/N5CCN(C)CC5)c(O)c4c3C2=O)NC(=O)/C(C)=C\C=C\[C@H](C)[C@H](O)[C@@H](C)[C@@H](O)[C@@H](C)[C@H](OC(C)=O)[C@@H]1C [RIFAMPIN]	–	5 (≈ 4.11 µg/mL)	10 (≈ 8.23 µg/mL)	–	–	–	–	–	–
CCCCCCCCCCNc1nc(=O)n([C@H]2C[C@H](O)[C@@H](CO)O2)cc1C	50 (≈ 19.1 µg/mL)	50 (≈ 19.1 µg/mL)	50 (≈ 19.1 µg/mL)	50 (≈ 19.1 µg/mL)	50 (≈ 19.1 µg/mL)	50 (≈ 19.1 µg/mL)	50 (≈ 19.1 µg/mL)	156	inhibition (Aspergillus versicolor [7]): inactive; inhibition (Aspergillus creber): inactive; inhibition (Aspergillus versicolor [8]): inactive; inhibition (Aspergillus): inactive; inhibition (Aspergillus amoenus): inactive; inhibition [9]: inactive; inhibition [10]: inactive; inhibition (Alternaria chartarum): inactive; inhibition [11]: inactive; inhibition (Microascus paisii): inactive
CCCCCCCCNc1nc(=O)n([C@H]2C[C@H](O)[C@@H](CO)O2)cc1C	> 200	> 200	> 200	> 200	> 200	> 200	> 200	90	inhibition (Aspergillus versicolor [7]): Active; inhibition (Aspergillus creber): Active; inhibition (Aspergillus versicolor [8]): Active; inhibition (Aspergillus): Active; inhibition (Aspergillus amoenus): Active; inhibition [9]: Active; inhibition [10]: Active; inhibition (Alternaria chartarum): Active; inhibition [11]: Active; inhibition (Microascus paisii): Active
CCCCCCCCCCNc1nc(=O)n([C@H]2C[C@H](OC(=O)OCCOCCOCCO)[C@@H](CO)O2)cc1C	90 (≈ 50.2 µg/mL)	54 (≈ 30.1 µg/mL)	54 (≈ 30.1 µg/mL)	54 (≈ 30.1 µg/mL)	54 (≈ 30.1 µg/mL)	> 45	90 (≈ 50.2 µg/mL)	90	half-life [12]: ≥ 24 h; Stabilty [13]: Stable; Stabilty [14]: Stable; Stabilty [15]: Stable; solubility [16]: Soluble; inhibition (Aspergillus versicolor [7]): inactive; inhibition (Aspergillus creber): inactive; inhibition (Aspergillus versicolor [8]): inactive; inhibition (Aspergillus): inactive; inhibition (Aspergillus amoenus): inactive; inhibition [9]: inactive; inhibition [10]: inactive; inhibition (Alternaria chartarum): inactive
NNC(=O)c1ccncc1 [ISONIAZID]	–	29 (≈ 3.98 µg/mL)	2 (≈ 0.274 µg/mL)	–	–	–	–	–	–
